# In ChEMBL document CHEMBL4024770, “Augmentation of Anticancer Drug Efficacy in Murine Hepatocellular Carcinoma Cells by a Peripherally Acting Competitive N-Methyl-d-aspartate (NMDA) Receptor Antagonist” (J Med Chem, 2017):
# Legend:
# [1] = tested on: Brain; test: AUC (0 to 240 mins) in mouse brain at 10 mg/kg, ip administered as bolus dose by LC-MS/MS analysis; type: ADME, organism-based; design: dose 10 mg/kg, time < 4 hr, route intraperitoneal; conditions: in vivo, 4 h
# Summary of the method: (§1)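 Adult male mice (25 ± 5 g) given a single 10 mg/kg i.p. bolus, prepared as a 5.0 mM solution in 0.9% NaCl. Animals were decapitated at five time points between 10 and 240 min. Plasma was precipitated with acetonitrile containing internal standard. Brain and liver were homogenized in water (1:3) and precipitated the same way. Analysis by LC-MS/MS, with AUC0–240, Cmax, tmax, t½β and liver/plasma ratio derived from the concentration-time data.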
# [2] = species on record: Mus musculus; test: Antagonist activity at NMDA receptor in Nras driven p53 deficient mouse HCC cell membranes assessed as LPS-stimulated PGE2 levels at 10 uM after 24 hrs by LC-MS/MS method (reference value: 162 +/- 7%); design: scale not given: the % may be the effect or the level left
# Summary of the method: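 Mouse Nras-driven p53−/− HCC cells in DMEM with 2 mM L-glutamine, 10% heat-inactivated FBS and penicillin/streptomycin. Cells incubated 24 h with or without antagonist, either without LPS or with 2.5 μg/mL LPS in the growth medium. Cells washed three times with ice-cold HBSS and lysed in acetonitrile on ice. PGE₂ in lysates measured by LC-MS/MS (LLOQ 1 nM) and expressed as % of control; n=3.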
# [3] = species on record: Mus musculus; test: (§2) Antagonist activity at NMDA receptor in Nras driven p53 deficient mouse HCC cell membranes assessed as decrease in Abcc1 to 5 protein expression levels by measuring fluorescein accumulation at 10 uM preincubated for 24 hrs followed by compound wash out and addition of fluorescein measured after 30 mins by fluorescence assay relative to control; design: scale not given: the % may be the effect or the level left
# Summary of the method: (§3)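 Nras p53−/− HCC cells (1 × 10⁵/well) were pretreated 24 h with or without 10 μM. They were then washed 3× in warm HBSS (choline chloride, pH 7.4) and incubated at 37 °C with probe in HBSS. Incubation was 30 min for [3H]-digoxin, 20 μM fluorescein or 10 μM sorafenib, and 5 min for [14C]-L-leucine or [14C]-D-glucose. Cells were washed ice-cold and lysed in 0.1 M NaOH. Read-out was scintillation, fluorescence or LC-MS/MS, normalized to protein.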
# [4] = tested on: Liver; test: AUC (0 to 240 mins) in mouse liver at 10 mg/kg, ip administered as bolus dose by LC-MS/MS analysis; type: ADME, organism-based; design: dose 10 mg/kg, time < 4 hr, route intraperitoneal; conditions: in vivo, 4 h; summary of the method: as §1
# [5] = tested on: Liver; test: Cmax in mouse liver at 10 mg/kg, ip administered as bolus dose by LC-MS/MS analysis; type: ADME, organism-based; design: dose 10 mg/kg, route intraperitoneal; conditions: in vivo; summary of the method: as §1
# [6] = molecular target: Glutamate receptor ionotropic, kainate 1 (Rattus norvegicus, UniProt P22756); test: Displacement of [3H]-SYM2081 from recombinant homomeric rat GluK1 (Q)1b receptor expressed in baculovirus infected Sf9 insect cell membranes by scintillation counting method
# [7] = species on record: Mus musculus; test: Antagonist activity at NMDA receptor in Nras driven p53 deficient mouse HCC cell membranes assessed as LPS-stimulated PGE2 levels at 100 uM after 24 hrs by LC-MS/MS method (reference value: 162 +/- 7%); design: scale not given: the % may be the effect or the level left
# Summary of the method: (§4)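 Nras-driven p53−/− mouse HCC cells in DMEM/10% FBS were incubated 24 h with or without 100 μM compound. This was done without LPS and with LPS (2.5 μg/mL) in the growth medium. Cells were washed with ice-cold HBSS and lysed in acetonitrile on ice. PGE2 in the lysates was quantified by LC-MS/MS and expressed as % of control. Mean ± SEM, n=3; one-way ANOVA/Tukey.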
# [8] = species on record: Mus musculus; test: as §2, with “Abcb1/Abcg2” for “Abcc1 to 5”, “sorafenib” for “fluorescein”, “LC/MS-MS method” for “fluorescence assay”; design: scale not given: the % may be the effect or the level left; summary of the method: as §3
# [9] = species on record: Mus musculus; test: as §2, with “Slc7a5” for “Abcc1 to 5”, “[14C]-L-leucine” for “fluorescein”, “5” for “30”, “scintillation counting method” for “fluorescence assay”; design: scale not given: the % may be the effect or the level left; summary of the method: as §3
# [10] = tested on: Brain; test: Cmax in mouse brain at 10 mg/kg, ip administered as bolus dose measured at 30 mins by LC-MS/MS analysis; type: ADME, organism-based; design: dose 10 mg/kg, route intraperitoneal; conditions: in vivo, 0.5 h; summary of the method: as §1
# [11] = molecular target: Glutamate receptor ionotropic, kainate 2 (Rattus norvegicus, UniProt P42260); test: Displacement of [3H]-KA from recombinant homomeric rat GluK2 (V,C,R)a receptor expressed in baculovirus infected Sf9 insect cell membranes by scintillation counting method
# [12] = species on record: Mus musculus; test: Antagonist activity at NMDA receptor in Nras driven p53 deficient mouse HCC cell membranes assessed as PGE2 levels at 100 uM after 24 hrs by LC-MS/MS method relative to control; design: scale not given: the % may be the effect or the level left; summary of the method: as §4
# [13] = species on record: Mus musculus; test: Antagonist activity at NMDA receptor in Nras driven p53 deficient mouse HCC cell membranes assessed as potentiation of 2.5 uM sorafenib-mediated antiproliferative activity by measuring cell viability at 100 uM after 72 hrs by resazurin assay (reference value: […] +/- […]%)
# [14] = species on record: Mus musculus; test: Antagonist activity at NMDA receptor in Nras driven p53 deficient mouse HCC cell membranes assessed as Slc2a1 protein expression levels at 10 uM by […] analysis relative to control; design: scale not given: the % may be the effect or the level left
# Summary of the method: (§5)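 Mouse Nras-driven p53−/− HCC cells in DMEM with 10% FBS, exposed 48 h with or without 10 μM antagonist, washed, pelleted and snap-frozen. Crude membrane fraction isolated. 50 μg protein reduced, alkylated, precipitated, then Lys-C digested (3 h, rt) and trypsin digested (1:100, 37°C, 16 h). One unique peptide per transporter quantified by multiplexed SRM/MRM LC-MS/MS against stable isotope-labelled standards. Unpaired two-tailed t-test versus control, n=4.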
# [15] = species on record: Mus musculus; test: as §2, with “Abcb1” for “Abcc1 to 5”, “[3H]-digoxin” for “fluorescein”, “scintillation counting method” for “fluorescence assay”; design: scale not given: the % may be the effect or the level left; summary of the method: as §3
# [16] = Displacement of [3H]-CGP-39653 from NMDA receptor in Sprague-Dawley rat brain synaptosomes after 60 mins by scintillation counting method; type: subcellular
# [17] = tested on: Plasma; test: Tmax in mouse plasma at 10 mg/kg, ip administered as bolus dose by LC-MS/MS analysis; type: ADME, organism-based; conditions: in vivo; summary of the method: as §1
# [18] = species on record: Mus musculus; test: Antagonist activity at NMDA receptor in Nras driven p53 deficient mouse HCC cell membranes assessed as Abcg2 protein expression levels at 10 uM by […] analysis relative to control; design: scale not given: the % may be the effect or the level left; summary of the method: as §5
# [19] = molecular target: Glutamate NMDA receptor; Grin1/Grin2b (Rattus norvegicus, UniProt P35439+Q00960); test: Antagonist activity at recombinant rat GluN1a/GluN2B expressed in Xenopus laevis oocytes assessed as inhibition of glycine/glutamate-mediated current responses by two-electrode voltage clamp method; type: cell-based
# Summary of the method: (§6)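 Xenopus oocytes were injected with rat GluN1 and GluN2A–D cRNA (1:2) and recorded 2–6 days later by TEVC at room temperature, −40 mV, in Ba2+-containing recording solution, pH 7.4. Currents were evoked by 100 μM glycine plus glutamate at 2–3× EC50: 10 μM for GluN2A, 3 μM for GluN2B and GluN2C, 1 μM for GluN2D. IC50 from Hill fits per oocyte; Ki estimated.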
# [20] = molecular target: Ionotropic glutamate receptor NMDA 1/2D (Rattus norvegicus, UniProt P35439+Q62645); test: Antagonist activity at recombinant rat GluN1a/GluN2D expressed in Xenopus laevis oocytes assessed as inhibition of glycine/glutamate-mediated current responses by two-electrode voltage clamp method; type: cell-based; summary of the method: as §6
# Chain of Ionotropic glutamate receptor NMDA 1/2D (Q62645 whole entry, other chains not shown): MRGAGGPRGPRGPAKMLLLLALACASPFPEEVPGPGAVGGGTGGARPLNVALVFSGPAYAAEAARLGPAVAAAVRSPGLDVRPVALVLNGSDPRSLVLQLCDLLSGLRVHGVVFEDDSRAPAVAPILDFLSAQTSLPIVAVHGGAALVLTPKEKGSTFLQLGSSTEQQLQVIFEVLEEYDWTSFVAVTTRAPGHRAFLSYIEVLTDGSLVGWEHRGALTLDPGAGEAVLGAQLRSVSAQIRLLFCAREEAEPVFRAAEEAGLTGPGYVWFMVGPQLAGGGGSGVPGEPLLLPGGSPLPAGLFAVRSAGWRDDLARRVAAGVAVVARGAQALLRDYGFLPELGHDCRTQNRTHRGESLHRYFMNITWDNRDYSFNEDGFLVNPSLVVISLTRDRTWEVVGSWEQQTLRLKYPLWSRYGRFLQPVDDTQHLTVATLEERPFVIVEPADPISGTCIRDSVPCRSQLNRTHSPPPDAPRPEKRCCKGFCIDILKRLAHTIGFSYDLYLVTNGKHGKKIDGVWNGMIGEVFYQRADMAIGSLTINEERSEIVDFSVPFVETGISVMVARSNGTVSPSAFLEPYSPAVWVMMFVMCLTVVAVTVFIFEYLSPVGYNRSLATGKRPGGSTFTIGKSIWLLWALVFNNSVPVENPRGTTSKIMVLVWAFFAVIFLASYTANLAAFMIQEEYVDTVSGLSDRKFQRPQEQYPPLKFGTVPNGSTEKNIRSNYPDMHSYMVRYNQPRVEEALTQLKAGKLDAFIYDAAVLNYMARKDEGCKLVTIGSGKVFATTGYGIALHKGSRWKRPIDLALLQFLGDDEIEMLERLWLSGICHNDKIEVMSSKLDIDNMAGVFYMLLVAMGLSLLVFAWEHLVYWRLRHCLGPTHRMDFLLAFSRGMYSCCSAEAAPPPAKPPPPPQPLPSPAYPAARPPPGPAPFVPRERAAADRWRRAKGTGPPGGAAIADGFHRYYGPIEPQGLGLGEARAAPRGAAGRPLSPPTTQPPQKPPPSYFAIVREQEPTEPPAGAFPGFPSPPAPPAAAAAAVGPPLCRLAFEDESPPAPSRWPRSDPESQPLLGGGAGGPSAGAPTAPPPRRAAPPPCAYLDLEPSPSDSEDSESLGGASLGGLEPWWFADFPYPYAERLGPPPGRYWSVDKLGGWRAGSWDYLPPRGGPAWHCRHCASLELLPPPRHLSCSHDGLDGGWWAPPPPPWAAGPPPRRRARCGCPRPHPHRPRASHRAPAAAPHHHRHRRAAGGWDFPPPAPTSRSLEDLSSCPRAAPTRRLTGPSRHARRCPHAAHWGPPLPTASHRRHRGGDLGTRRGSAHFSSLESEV
# Chain of Glutamate NMDA receptor; Grin1/Grin2b (Q00960 whole entry, other chains not shown): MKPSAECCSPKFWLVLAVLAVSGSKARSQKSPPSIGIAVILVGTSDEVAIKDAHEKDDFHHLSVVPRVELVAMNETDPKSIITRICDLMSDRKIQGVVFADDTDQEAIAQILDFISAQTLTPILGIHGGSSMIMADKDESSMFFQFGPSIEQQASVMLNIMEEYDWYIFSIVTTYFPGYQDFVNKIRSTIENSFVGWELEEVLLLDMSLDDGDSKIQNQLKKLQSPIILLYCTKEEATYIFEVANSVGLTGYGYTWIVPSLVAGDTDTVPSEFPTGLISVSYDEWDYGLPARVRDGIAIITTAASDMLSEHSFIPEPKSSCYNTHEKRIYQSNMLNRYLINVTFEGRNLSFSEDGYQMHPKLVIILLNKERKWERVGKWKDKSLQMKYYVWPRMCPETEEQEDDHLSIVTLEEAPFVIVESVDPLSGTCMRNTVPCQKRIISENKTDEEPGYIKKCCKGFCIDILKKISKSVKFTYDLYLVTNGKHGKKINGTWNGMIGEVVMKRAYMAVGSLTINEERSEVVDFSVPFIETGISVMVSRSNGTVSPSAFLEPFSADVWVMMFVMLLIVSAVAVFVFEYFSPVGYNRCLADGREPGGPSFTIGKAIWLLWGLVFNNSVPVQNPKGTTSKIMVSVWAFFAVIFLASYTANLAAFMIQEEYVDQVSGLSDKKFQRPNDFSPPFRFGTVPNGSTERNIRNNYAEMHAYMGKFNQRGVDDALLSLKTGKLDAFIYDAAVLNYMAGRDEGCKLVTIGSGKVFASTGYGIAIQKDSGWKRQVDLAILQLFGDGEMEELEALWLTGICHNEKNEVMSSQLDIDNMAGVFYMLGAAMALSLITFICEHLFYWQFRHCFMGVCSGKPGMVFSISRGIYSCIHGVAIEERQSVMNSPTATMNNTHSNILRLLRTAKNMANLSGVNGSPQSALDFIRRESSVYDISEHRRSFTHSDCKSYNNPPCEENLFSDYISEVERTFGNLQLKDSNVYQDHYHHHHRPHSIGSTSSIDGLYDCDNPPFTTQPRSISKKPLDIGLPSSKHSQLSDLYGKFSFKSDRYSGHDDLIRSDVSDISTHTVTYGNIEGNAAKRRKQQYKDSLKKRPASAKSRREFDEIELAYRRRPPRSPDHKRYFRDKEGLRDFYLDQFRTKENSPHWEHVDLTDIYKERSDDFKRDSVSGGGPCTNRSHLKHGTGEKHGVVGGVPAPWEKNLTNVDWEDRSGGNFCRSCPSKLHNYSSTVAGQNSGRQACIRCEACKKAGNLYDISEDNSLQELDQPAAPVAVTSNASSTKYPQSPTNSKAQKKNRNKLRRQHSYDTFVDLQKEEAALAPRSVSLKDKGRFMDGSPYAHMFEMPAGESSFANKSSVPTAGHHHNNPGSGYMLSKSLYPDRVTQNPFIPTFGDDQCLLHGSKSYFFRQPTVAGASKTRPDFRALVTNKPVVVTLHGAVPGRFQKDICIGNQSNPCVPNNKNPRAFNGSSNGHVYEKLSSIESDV
# Chain of Glutamate receptor ionotropic, kainate 1 (P22756 whole entry): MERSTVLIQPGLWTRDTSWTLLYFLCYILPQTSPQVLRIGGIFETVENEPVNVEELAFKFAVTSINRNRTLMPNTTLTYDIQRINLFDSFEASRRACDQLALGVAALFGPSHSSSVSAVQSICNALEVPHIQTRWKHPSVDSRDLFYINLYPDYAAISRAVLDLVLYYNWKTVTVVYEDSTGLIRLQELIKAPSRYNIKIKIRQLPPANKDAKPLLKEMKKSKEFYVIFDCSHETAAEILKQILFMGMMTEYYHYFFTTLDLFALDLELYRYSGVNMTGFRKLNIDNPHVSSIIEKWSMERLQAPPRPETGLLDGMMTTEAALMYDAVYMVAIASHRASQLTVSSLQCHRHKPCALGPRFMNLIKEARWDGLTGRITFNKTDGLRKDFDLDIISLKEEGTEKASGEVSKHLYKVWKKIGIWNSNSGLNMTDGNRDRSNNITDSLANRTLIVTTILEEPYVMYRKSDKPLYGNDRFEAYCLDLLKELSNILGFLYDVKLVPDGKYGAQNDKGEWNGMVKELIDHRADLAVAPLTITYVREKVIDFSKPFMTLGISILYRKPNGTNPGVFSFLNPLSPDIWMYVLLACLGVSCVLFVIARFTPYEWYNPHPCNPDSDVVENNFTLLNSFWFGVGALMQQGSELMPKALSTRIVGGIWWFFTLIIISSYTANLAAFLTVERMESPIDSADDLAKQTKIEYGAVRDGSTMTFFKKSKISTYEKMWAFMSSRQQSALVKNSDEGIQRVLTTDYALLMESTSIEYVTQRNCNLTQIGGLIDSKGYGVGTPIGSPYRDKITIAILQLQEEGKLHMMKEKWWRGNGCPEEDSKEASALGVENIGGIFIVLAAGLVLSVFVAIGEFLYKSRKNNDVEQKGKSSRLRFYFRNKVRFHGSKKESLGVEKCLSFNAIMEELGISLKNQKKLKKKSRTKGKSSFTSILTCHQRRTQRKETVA
# Chain of Glutamate receptor ionotropic, kainate 2 (P42260 whole entry): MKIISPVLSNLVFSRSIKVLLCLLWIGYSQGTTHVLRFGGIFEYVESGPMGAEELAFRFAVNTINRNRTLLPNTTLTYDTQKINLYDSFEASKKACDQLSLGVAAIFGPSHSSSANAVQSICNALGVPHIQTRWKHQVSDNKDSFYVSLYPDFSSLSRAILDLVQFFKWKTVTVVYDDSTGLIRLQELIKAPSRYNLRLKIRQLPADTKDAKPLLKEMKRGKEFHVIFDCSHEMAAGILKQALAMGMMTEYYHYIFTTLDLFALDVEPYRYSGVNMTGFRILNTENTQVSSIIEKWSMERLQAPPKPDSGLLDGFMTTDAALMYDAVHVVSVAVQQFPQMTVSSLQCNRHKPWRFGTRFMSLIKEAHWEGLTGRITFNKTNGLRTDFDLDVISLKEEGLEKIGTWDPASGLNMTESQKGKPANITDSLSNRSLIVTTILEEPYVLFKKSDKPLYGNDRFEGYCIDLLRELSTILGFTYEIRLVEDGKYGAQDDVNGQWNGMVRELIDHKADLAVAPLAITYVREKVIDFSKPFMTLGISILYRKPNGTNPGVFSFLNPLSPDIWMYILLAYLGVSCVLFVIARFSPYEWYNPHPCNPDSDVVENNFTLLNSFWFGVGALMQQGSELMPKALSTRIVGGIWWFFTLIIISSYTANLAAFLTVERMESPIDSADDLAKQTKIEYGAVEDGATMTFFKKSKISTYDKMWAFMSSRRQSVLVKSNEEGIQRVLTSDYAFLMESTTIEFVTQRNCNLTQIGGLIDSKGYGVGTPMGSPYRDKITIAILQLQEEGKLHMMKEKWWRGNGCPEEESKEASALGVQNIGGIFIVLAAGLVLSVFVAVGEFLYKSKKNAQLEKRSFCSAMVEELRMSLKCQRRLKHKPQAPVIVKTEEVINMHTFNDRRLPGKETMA
smiles,measurement,setting,value
Cl.O=C(O)c1cc([C@H]2CCN[C@@H]2C(=O)O)ccc1Cl,AUC,[1],13 nmol·min/g
same,Activity,[2],127%
same,Activity,[3],201%
same,AUC,[4],575 nmol·min/g
same,Cmax,[5],8.7 nmol/g
same,Ki,[6],154 µM
same,Activity,[7],96%
same,Activity,[8],152%
same,Activity,[9],81%
same,Cmax,[10],0.3 nmol/g
same,Ki,[11],> 100 µM
same,Activity,[12],48%
same,Activity,[13],30%
same,Activity,[14],42%
same,Activity,[15],149%
same,Ki,[16],630 nM
same,pKi,[16],6.22
same,Tmax,[17],15 min
same,Activity,[18],34%
same,IC50,[19],29 µM
same,Ki,[19],10 µM
same,IC50,[20],170 µM
same,Ki,[20],41 µM
